Assay results published in PubChem BioAssay AID504383 (The Scripps Research Institute Molecular Screening Center, 2011).
The campaign covered roughly 2,500 compounds. About 1,200 (48%) were called active. The set was probably picked from earlier hits. Some of the results follow. Unmarked numbers belong to inactive results.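 The calls were made as follows: active = mean activation above the low control average plus 3 SD, as set in the primary screen (cut at about 12% in these data); inactive = the rest.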

Biological target: Troponin I, cardiac muscle (Homo sapiens) + Troponin T, cardiac muscle (Homo sapiens) + Troponin C, slow skeletal and cardiac muscles (Homo sapiens) (UniProt P19429+P45379+P63316)
Test: cardiac RTF calcium sensitivity activators, confirmation, biochemical, IANBD-TnC fluorescence, triplicate (AID 504383);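 also: 0% = DMSO at 0.472 mM calcium and 100% = DMSO at 2.9 mM calcium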
Settings: IANBD-labeled cardiac RTF, Ca2+ sensitivity fluorescence; at 7.2 µM; active compounds read high; scaled from EC20 to saturating calcium; tested at EC20 calcium, 0.472 mM
In short: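 Assay system: labelled regulated thin filament protein complex; schedule: 15 min compound incubation with filaments at 25 °C; benchmarks: low control EC20 calcium, high control EC100 calcium; reagent: Ca2+ 0.472 mM, EC20 level; doses: one dose, 7.2 µM nominal; evaluation: fluorescence gain scaled between EC20 and EC100 calcium controls; signal: filament fluorescence intensity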

Structure (SMILES) | activation
Cc1ccc(SCC(=O)c2sc(-c3ccccc3)nc2C)cc1 | 35.4% (active)
CC(C)c1nnc(N2C(=O)C(O)=C(C(=O)c3cccs3)C2c2ccccc2)s1 (stereo not given) | 7.93%
Cc1ccccc1NC(=S)Nc1ccc(Br)cc1 | 9.23%
CCCCCCCCOc1ccc(C2OC34CCCCC3C(C#N)(C#N)C2(C#N)C(=N)O4)cc1 (stereo not given) | 17.2% (active)
N#CC1(C#N)CC(C=O)=C(N)C1(C#N)CC(=O)c1ccc(F)cc1 (stereo not given) | 18.1% (active)
CCN(CC)c1ccc2cc(S(=O)(=O)c3ccc(C)cc3)c(=O)oc2c1 | 32.5% (active)
C[C@H]1COc2c(N3CCN(C)CC3)c(F)cc3c(=O)c(C(=O)O)cn1c23 | 6.23%
CCOc1c2ccc(C(=O)NCCc3cccs3)cc2nn1CC | 9.3%
Cc1ccc(C)c(NC(=O)CCN2CCOCC2)c1 | 0.21%
CCOc1ccc(NC(=O)/C(C#N)=C/c2ccc(N3CCCC3)c(C)c2)cc1 | 2.19%
COc1ccc(N2C(=O)[C@@H]3[C@H](C2=O)[C@H]2c4ccccc4C=CN2[C@@H]3C(=O)Nc2ccccc2)cc1 | 55.7% (active)
COc1ccc(N=C2NC(=O)S/C2=C\c2ccc(N(C)C)cc2)cc1 | 54.9% (active)
COC(=O)C1=C(C(=O)OC)[C@@H]2Nc3ccccc3[C@@]23C[C@@H](C(=O)OC)N(C(=O)c2cccs2)C3=N1 | 36.8% (active)
N#Cc1ccc(CSc2nnc(-c3cnccn3)o2)cc1 | 221% (active)
O=C(Cn1c2[n+](c3ccc(C(F)(F)F)cc31)CCCCC2)Nc1ccccc1 | 0.79%
CCOc1cc(C2C(C#N)=C(N)OC(C)=C2C(C)=O)cc(Br)c1O (stereo not given) | 213% (active)
CC(=O)c1nnn(-c2cccc(C#N)c2)c1C | 1.86%
CC(=O)c1cc(NC(=O)c2ccc(C)cc2)c(=O)oc1/C=C/N(C)C | 54.1% (active)
O=C(NC(=S)NCCN1CCOCC1)c1ccc(F)cc1 | 72.6% (active)
COc1ccc(C(Nc2ccc(S(=O)(=O)NCC3CCCO3)cc2)C(=O)NC(C)(C)C)cc1OC (stereo not given) | 9.44%

Structure (SMILES) | activation
CNC(=O)N(O)C1N(C)C(=O)N(CC(=O)OC)C1(C)C (stereo not given) | 55.3% (active)
O=C1NCCN1c1ncc([N+](=O)[O-])s1 | 19.6% (active)
CCN1CCN(Cc2c(O)ccc3c2O/C(=C\c2ccc(C)cc2)C3=O)CC1 | 5.39%
O=C(NCc1cccc(C(F)(F)F)c1)c1cccc(S(=O)(=O)NCc2ccccc2)c1 | 7.34%
CC(C)CSC1=NSC2=NC(=O)/C(=C\c3coc4ccccc4c3=O)C(=N)N12 | 45.1% (active)
CN1CCc2c(sc3c2C(=O)NC(c2cccs2)N3)C1 (stereo not given) | 9.65%
COc1ccc2c(c1)c(/C=C/c1cc[n+](C)cc1)cn2C | 4.1%
CN1CCN(C2=CC3=CC(=C(C#N)C#N)CCC3CC2)CC1 (stereo not given) | 6.77%
CCOc1ccc(NC(=O)C2CCN(S(=O)(=O)c3cccnc3)CC2)cc1 | 0.88%
COC(=O)[C@@]1(Cc2ccc(OC)cc2)[C@@H]2C(=CC(=O)[C@H]2CC(=O)C(=O)N2CCCC2)CN1C(=O)c1ccccc1 | 36% (active)
CCCCOc1[nH]c2nc(-c3ccco3)n(Cc3ccco3)c(=N)c2c1C#N | 7.26%
CCN1CC=C2C(C1)C(c1ccc(Cl)s1)C(C#N)=C(N)C2(C#N)C#N (stereo not given) | 19.5% (active)
NC(=O)NNC1=Nc2cccc3cccc1c23 | 6.47%
CCCOc1ccc(C2C(C(=O)c3ccc(C)o3)=C(O)C(=O)N2CCCn2ccnc2)cc1 (stereo not given) | 64.1% (active)
O=C(Nc1ccccc1N1CCOCC1)C1CCN(S(=O)(=O)c2ccccc2F)CC1 | 3.08%
Cc1ccc(Cn2c(O)c(N=NC(=S)Nc3ccccc3F)c3cc(S(=O)(=O)N4CCOCC4)ccc32)cc1 | 17.5% (active)
CCOc1ccc(N(C)c2ccc(/C=C3/SC(=S)NC3=O)cc2)cc1 | 20.5% (active)
CN1CCC/C1=C/C=C1\SC(=S)NC1=O | 4.23%
Cc1cc(S(=O)(=O)NC(C)C)ccc1OCC(=O)NCc1ccccc1 | 3.1%
N#C/C(=C\c1ccc(N2CCOCC2)o1)C(=O)NCCc1ccccc1 | 43.7% (active)

Structure (SMILES) | activation
CCC1OC23CCCCC2C(C#N)(C(=N)O3)C1(C#N)C#N (stereo not given) | 10.4%
CCCc1ccc(C(=O)NNc2cc(Cl)ccc2Cl)cc1 | 1.21%
CCc1ccc(C(C)NC(=O)c2ncn[nH]2)cc1 (stereo not given) | 17.2% (active)
CCOC(=O)Cn1c(=NC(=O)c2cc(-c3cccs3)nc3ccccc23)sc2cc(S(N)(=O)=O)ccc21 | 1.79%
COc1ccccc1-c1nnc(SCc2nc3ccccc3s2)n1C | 29.9% (active)
Cc1cc(C)c(OCCOCCN2CCNCC2)c(C)c1 | 7.52%
CCOC(=O)C1(Cc2cccc(OC)c2)CCCN(Cc2nccn2CC)C1 (stereo not given) | 6.61%
O=C(N/N=C/c1ccccc1OC(=O)c1ccc2c(c1)OCO2)c1cccc(F)c1 | 52.1% (active)
COC(=O)C(=N/Nc1ccccc1C(=O)OC)/C(C)=N/O | 35.7% (active)
COc1ccc(C(=O)c2sc3nc(C)cc(-c4cccs4)c3c2N)cc1 | 24.7% (active)
COc1ccc(C2C(C#N)=C(N)SC(N)=C2C#N)cc1OC | 6.65%
CCN1/C(=C\c2ccc3cc(C)ccc3[n+]2CC)Sc2cc(C)c(C)cc21 | 6.91%
COc1ccc(/C=C2\CC/C(=C\c3ccc(OC)cc3OC)C2=O)c(OC)c1 | 50.4% (active)
CC(C)(C)c1ccc(C(=O)N/C(=C\c2cccs2)C(=O)NCc2ccco2)cc1 | 9.9%
CCc1ccc(-n2c(O)c(C=NCCN(CC)CC)c(=O)[nH]c2=O)cc1 | 20.8% (active)
COc1cc(/C=C(\C#N)c2nc3ccccc3o2)ccc1O | 3.75%
Cc1cc(C)c(/C=C2\C(=O)Nc3ccccc32)[nH]1 | 14.2% (active)
O=C(COc1ccc(Cl)cc1[N+](=O)[O-])N1CCCCCC1 | 5.74%
CC(C)N1CC=C2C(C#N)=C(N)C(C#N)(C#N)C(c3ccccc3)C2C1 (stereo not given) | 6.28%
CCN(CC)c1ccc(/C=C(/C#N)C(=O)NC(C)C)o1 | 9.75%
